DENV2 CPE rescue – protects cells from dengue virus 2 cytopathic effect; DENV2-infected cells, cytopathic effect rescue, plate reader; CPE inhibition, % at 9.99 µM; 350,000 compounds, 1.7% hits; in the data active = CPE inhibition above about 20%, passing the limit was not always enough; inconclusive = no clear call, values can overlap the other calls; tested in BHK-21 cells;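 note: 0% = median of neutral control wells and 100% = median of positive control wells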
PGC1a acetyl inh – modulators of PGC1a acetylation | inhibition, % at 15.6 µM | 350,000 compounds, 0.17% hits | AID 651687 | U2OS PGC1a acetylation, AlphaScreen anti-acetyl-lysine; with virally co-expressed GCN5 acetyltransferase;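 active = every replicate shows inhibition of at least 40%; inconclusive = mean inhibition at least 40% but some replicate below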;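 note: 0% = neutral control wells and 100% = positive control wells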
FN deposition inh – fibronectin deposition inhibition; AH1F fibroblasts, Alexa488-fibronectin deposition fluorescence, overnight; 350,000 compounds, 0.086% hits; inhibition, % at 12.6 µM;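 active = mean inhibition across replicates of 30% or more, regardless of how many single replicates reach that level; inconclusive = mean under 30% yet at least half of replicates reach 30%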;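 note: positive control wells lacked labelled fibronectin entirely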
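Assay system: AH1F fibroblasts / Quantity: 10000 cells per well / Medium: DMEM plus 2% serum, read in PBS / Reagent: labelled fibronectin 24 nM / Dosing: single dose, pinned / Times: 1 h cell attachment, overnight exposure to compound and label / Signal: fluorescence, ex 485 nm, em 525 nm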
Ecoli rRNA inh – selective bacterial rRNA inhibition in E. coli. E. coli WT GFP vs humanized-ribosome RFP mutants, fluorescence, 24 h; hits give low values; DMSO median 0, no signal -100. GFP signal change (wild-type ribosome), % (concentration not given with the values). 350,000 compounds, 1.6% hits;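 active = significant combined selectivity score with lowered wild-type GFP, culture density cut under 30%, mutant RFP and density less affected; inactive = any of these conditions unmet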
Env fusion inh – blocks HIV Env-driven cell-cell fusion | HeLa-JRFL Env/CEM21 cell fusion, luciferase | inhibition, % at 12.3 µM | 360,000 compounds, 1.1% hits;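 active = mean replicate inhibition score of at least 50 and every replicate individually at or above 50; inconclusive = only one of the two criteria met; inactive = mean below 50 and not all replicates reaching 50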;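 note: 0% = plate neutral controls and 100% = maraviroc near 300 nM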
PglD DTNB – PglD (C. jejuni) enzyme inhibition. purified PglD enzyme, DTNB colorimetric CoA detection. inhibition, % at 12.5 µM. 360,000 compounds, 0.098% hits. AID 602405; in the data active = inhibition above about 16%, passing the limit was not always enough; inconclusive = no clear call, values can overlap the other calls
* hit, by the source's call; ? = inconclusive; . = no result given; ! = not active in a repeat; [ ] = remark or other dose. The list is not random: actives were taken first. Their share in the collection is about 3.5%.

SMILES | DENV2 CPE rescue | PGC1a acetyl inh | FN deposition inh | Ecoli rRNA inh | Env fusion inh | PglD DTNB
O=C(c1ccccc1)N1N=C(c2cccs2)CC1c1ccccc1O (stereo not given) | -5 | -5 | 12 | -21 | 21 | 3
C[C@@H]1CN([C@@H](C)CO)S(=O)(=O)c2ccc(/C=C/c3ccccc3)cc2O[C@H]1CN(C)C(=O)c1ccncc1 | 41* | 5 | . | -14 | 7[16.7 µM] | 0
Cc1ccc2nc(NC(=O)CCCc3nc4ccccc4s3)sc2c1 | . | 11 | . | . | . | 4
CCCn1c(-c2ccc[nH]c2=O)nc2cc(C)c(C)cc21 | 25* | 14 | 18 | 3 | -3 | .
CN1CCN(C(=O)C2=C[C@H](c3ccc(C(F)(F)F)cc3)C[C@H](OCc3ccc(CO)cc3)O2)CC1 | 47*! | 0 | 4 | -3 | -3[16.7 µM] | -1
O=C(O)c1ccc(-c2noc(-c3cccc(Cl)c3)n2)cc1 | 4 | -1 | 8 | -23* | -25 | 5
COc1ccc(-c2nc(C#N)c(NCC3CCCO3)o2)cc1 (stereo not given) | . | . | . | . | . | 4
CN(C)CCCNC(=O)C[C@@H]1C=C[C@@H](NC(=O)Cc2cccnc2)[C@@H](CO)O1 | -14 | . | -12 | -2 | . | .
COC(=O)C(Cc1ccc(O)cc1)NC(=O)C12CC3CC(CC(C3)C1)C2 (stereo not given) | 4 | . | . | 8 | 5 | .
O=C(c1ccccc1)N1CCSc2sccc2C1=O | -4 | . | -1 | 1 | 66* | 3
COCc1cn(CC[C@@H]2CC[C@@H](NC(=O)Nc3ccccc3)[C@H](CO)O2)nn1 | 7 | -2 | . | 1 | -14[16.7 µM] | -3
COc1ccc2c3c(n(C)c2c1)[C@@H](CO)N(C(=O)CC1CC1)CC31CN(Cc2ccccc2)C1 | 5 | -5 | . | 1 | . | .
C[C@@H]1CCCCO[C@H](CN(C)C(=O)Cc2ccccc2)[C@@H](C)CN([C@H](C)CO)C(=O)c2cc(NS(=O)(=O)c3ccccc3)ccc2O1 | -7 | -7 | -6 | 1 | -40[16.7 µM] | 2
CC(C)(C)NC(=S)Nc1cccc(C(F)(F)F)c1 | -7 | -1 | 13 | -48* | 14 | 4
COc1ccc(NC(=O)Nc2ccc3c(c2)[C@@H]2C[C@@H](CC(=O)NCc4ccc5c(c4)OCO5)O[C@@H](CO)[C@@H]2O3)cc1 | -6 | -12 | -2 | -1 | -8[16.7 µM] | 3
COc1ccccc1C(C[N+](=O)[O-])c1c(N)n(C)c(=O)n(C)c1=O (stereo not given) | 3 | -27 | 3 | -34* | -16 | 4
COc1cc(OC)cc(-c2nnc(SCc3c(F)cccc3Cl)o2)c1 | 7 | 4 | . | -28* | . | 5
Cc1c(C(=O)Nc2ccc3c(c2)OCCO3)sc2nc(-c3ccccc3)cn12 | . | -62 | -7 | -20 | 57* | -2
S=C1NCCN1CC1CCN(CCCC2CCCC2)CC1 | 72* | 9 | -7 | 7 | 16 | 0
C[C@@H]1CN([C@@H](C)CO)C(=O)c2cc(-c3ccc(F)cc3)cnc2O[C@@H]1CN(C)Cc1ccccn1 | -7 | -9 | -12 | 5 | -7[16.7 µM] | -3
COc1ccccc1-c1nnc(SCC(=O)NCc2c(C)c(Cl)cc(C(C)C)c2O)o1 | -2 | -15 | . | 5 | 86* | -2
COc1cccc(-c2ccc3c(c2)[C@@H]2[C@@H](CCN2C(=O)Cc2ccncc2)[C@@H](CO)N3)c1 | ? | -2 | -2 | 0 | . | -2
COc1cc(/C=N/NS(=O)(=O)c2ccc(C(C)(C)C)cc2)cc([N+](=O)[O-])c1O | 12 | 1 | . | -36* | 16 | .
CCOC(=O)C1CCCN(C(=O)c2ccc3nc(-c4cccc(OC)c4)oc3c2)C1 (stereo not given) | 5 | -2 | 6 | -35* | -28 | 1
O=C(NCc1cccnc1)c1ccc(COc2ccccc2Cl)o1 | . | -29 | -10 | -24 | 6 | .
SMILES | DENV2 CPE rescue | PGC1a acetyl inh | FN deposition inh | Ecoli rRNA inh | Env fusion inh | PglD DTNB
Cc1onc(-c2ccccc2)c1C(=O)NC(=S)NNC(=O)c1ccc(O)cc1 | . | . | . | . | 69* | .
Cc1noc(C)c1NC(=O)Nc1ccc2c(c1)C(=O)N([C@H](C)CO)C[C@H](C)[C@H](CN(C)C(=O)Nc1ccc(C(F)(F)F)cc1)OCCCC[C@H](C)O2 | -6 | -6 | -11 | 0 | -11[16.7 µM] | -1
CCNC(=O)C[C@H]1CC[C@H]2[C@H](COc3ccc(NC(=O)Nc4ccccc4Cl)cc3C(=O)N2C)O1 | -9 | -2 | -3 | -1 | . | 3
C[C@H](CO)N1C[C@H](C)[C@H](CN(C)C)Oc2ncc(-c3cccc(C(F)(F)F)c3)cc2C1=O | -7 | 14 | 7 | 3 | 5[16.7 µM] | 3
COCC(=O)Nc1ccc2c(c1)C(=O)N(C)C[C@@H](OC)[C@@H](C)CN(C(=O)NC(C)C)[C@@H](C)CO2 | 4 | 6 | -6 | 2 | . | 1
COCC(=O)N1CC(=O)N2[C@H](CO)[C@@H](c3ccc(C#CC(C)C)cc3)[C@@H]2C1 | -11 | 13 | . | 3 | . | .
CCCN(C)C[C@@H]1OCCCC[C@@H](C)Oc2ccc(NC(=O)Nc3ccc(C(F)(F)F)cc3)cc2C(=O)N([C@H](C)CO)C[C@@H]1C | 28* | 14 | . | 1 | 12[16.7 µM] | 0
Cc1ccc(NS(=O)(=O)c2cc(C(=O)NCCSc3ccc(C)cc3)ccc2C)cc1 | . | -28 | 2 | . | 97* | 2
Cc1ccc(S(=O)(=O)N2CC[C@@H]3[C@@H](CO)N(C)c4ccc(-c5ccccc5F)cc4[C@@H]32)cc1 | 7 | -16 | 3 | 3 | . | -2
CCN(c1ccccc1)S(=O)(=O)c1ccc2c(c1)N(C(C)=O)CCS2 | 4 | -8 | 3 | -26* | 1 | 2
C[C@H]1CCCCO[C@H](CN(C)C(=O)Nc2cccc3ccccc23)[C@@H](C)CN([C@@H](C)CO)C(=O)c2cc(NC(=O)C3CCCCC3)ccc2O1 | 1 | -36 | . | 1 | 50[16.7 µM] | -5
CC(C)n1cnc2c(N(C)c3cccc(Cl)c3)nc(N(CCO)CCO)nc21 | -8 | 3 | -1 | -33* | 32 | -5
CCCCOC(=O)c1ccc(O)cc1 | -9 | 8 | 1 | 0 | -9 | -1
OC[C@@H]1[C@@H](c2ccccc2)C2(CN(Cc3nccs3)C2)N1Cc1ccccc1 | 20* | 1 | 2 | -3 | . | .
COc1ccc(-c2nc3cc(C)c(Br)c(C)n3c2Cc2ccccc2)cc1OC | 11 | 0 | -17 | 2 | 71* | 5
CC(C)NC(=O)Nc1ccc2c(c1)C(=O)N([C@@H](C)CO)C[C@@H](C)[C@@H](CN(C)Cc1ccc(C(F)(F)F)cc1)OCCCC[C@@H](C)O2 | 56* | -1 | 7 | 0 | 70*[16.7 µM] | -6
C[C@H](CO)N1C[C@H](C)[C@H](CN(C)S(=O)(=O)c2cccs2)Oc2ccc(NS(=O)(=O)c3ccc(Cl)cc3)cc2C1=O | -4 | -8 | . | 0 | 27[16.7 µM] | -2
O=C(c1cc(-c2ccccc2)n[nH]1)N1CCN(S(=O)(=O)c2ccccc2)CC1 | 43* | 8 | 1 | -5 | 2 | 0

Screening data: PubChem, Broad Institute
